# Activity calls are given as the source filed them. No cut-off for these calls is given here.
# What was measured:
# [1] = Cytotoxicity against human MCF7 cells assessed as reduction in cell viability after 48 hrs by MTT assay; assay type: functional, cell-based; conditions: MCF7, 48 h
# Procedure, shortened: (§1)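 Cells were grown in DMEM with 10% calf serum and seeded at 50,000 cells/mL. They grew 2 days at 37 °C, 10% CO2, then took serial compound dilutions for 48 h. MTT (final 0.5 mg/mL) ran 2 h; formazan was washed, dissolved in DMSO and read at 590 nm. IC50 was taken from dose-response curves as the mean of two parallel experiments. 5-FU was the positive control. TI = IC50 WI-38/IC50 HepG2.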
# [2] = Cytotoxicity against human HepG2 cells assessed as reduction in cell viability after 48 hrs by MTT assay; assay type: functional, cell-based; conditions: HepG2, 48 h; procedure, shortened: as §1
# [3] = Cytotoxicity against human WI38 cells assessed as reduction in cell viability after 48 hrs by MTT assay; assay type: toxicity, cell-based, WI-38; procedure, shortened: as §1
# [4] = Therapeutic index, ratio of IC50 for human WI38 cells to IC50 for human HepG2 cells; assay type: cell-based; conditions: WI38 cells and HepG2 cells, read-out: Ratio IC50; procedure, shortened: as §1
# [5] = Antioxidant activity assessed as DPPH radical scavenging activity at 1 uM after 30 mins in absence of light by spectrophotometric analysis; assay type: functional
# Procedure, shortened: (§2)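 Compounds were dissolved in methanol at 1 µM, and 200 µL was added to 0.4 mL of 0.1 mM DPPH in methanol. Mixtures stood 30 min in the dark and were read at 517 nm against a blank (no DPPH). The negative control used methanol in place of compound. I% = (Ablank − Asample)/Ablank × 100. Ascorbic acid was the reference. Means of 3 replicates.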
# [6] = Antioxidant activity assessed as DPPH radical scavenging activity at 1 uM after 30 mins in absence of light by spectrophotometric analysis relative to ascorbic acid; assay type: functional; procedure, shortened: as §2
# [7] = Pro-oxidant activity as bleomycin-Fe2+ induced calf thymus DNA damage measured as absorbance at 2 mM after 1 hr by thiobarbituric acid-based assay; assay type: ADME; parameters: unit not given here; conditions: cattle, 2000 µM
# Procedure, shortened: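 The mix held calf thymus DNA 0.5 mg/mL, bleomycin sulfate 0.05 mg/mL, MgCl2 5 mM, FeCl3 50 mM and sample 2 mM. Ascorbic acid was the positive control. Capped tubes were heated at 80 °C for 30 min, ice-cooled, shaken and centrifuged. DNA damage was read as the increase in absorbance at 532 nm. Means of 3 replicates.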
# [8] = Upregulation of caspase-8 expression in human HepG2 cells at IC50 after 48 hrs by ELISA; assay type: functional, cell-based
# Procedure, shortened: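 Cells were trypsinized and lysed by liquid-nitrogen freeze–thaw. Lysates were incubated with HRP-conjugated anti-caspase-8 antibody for 30 min at 37 °C, with ELISA read-out at 450 nm. Levels were compared against untreated cells; mean ± SD, ANOVA with LSD/Dunnett post hoc.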
# [9] = Downregulation of Ki67 expression in human HepG2 cells at IC50 after 48 hrs by ELISA; assay type: functional, cell-based
# Procedure, shortened: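 They were detached with trypsin and lysed by four rounds of ultrasonication before Ki-67 measurement. Comparison was with untreated cells; mean ± SD, ANOVA with LSD/Dunnett post hoc.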
# [10] = Downregulation of Bcl2 expression in human HepG2 cells at IC50 after 48 hrs by ELISA; assay type: functional, cell-based
# Procedure, shortened: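 For ELISA, lysates had biotin conjugate 2 h at 25 °C, then streptavidin-HRP 1 h at 25 °C, read at 450 nm. Comparison was with untreated cells; mean ± SD, ANOVA with LSD/Dunnett post hoc.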
# [11] = Glutathione peroxidase-like activity assessed as decrease in H2O2 reduction at 41 uM preincubated with compound followed by H2O2 addition after 3 mins by spectrophotometry based NADPH-reductase coupled assay
# Procedure, shortened: (§3)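 Buffer: 50 mM phosphate with 0.1% Triton X-100, plus NADPH reagent (24 µmol glutathione, 12 U glutathione reductase, 4.8 µmol NADPH). Compound was at 41 µM and the reaction was started with 0.8 mM H2O2. A340 was followed for 3 min, giving ΔA/min. Rates were corrected for background H2O2/GSH reaction, and for compound absorbance where colored. Ebselen (41 µM) served as reference.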
# [12] = Glutathione peroxidase-like activity assessed as decrease in H2O2 reduction at 41 uM preincubated with compound followed by H2O2 addition after 3 mins by spectrophotometry based NADPH-reductase coupled assay relative to ebselen; procedure, shortened: as §3
Compound,IC50 [1],IC50 [2],IC50 at 48 h [3],selectivity ratio [4],Activity [5],fold change (FC) [6],Activity [7],Activity [8],Activity [9],Activity [10],Activity [11],fold change (FC) [12]
CC1=C([Se]c2ccc(NCc3nnnn3C(C)(C)C)cc2)C(=O)c2ccccc2C1=O,42 µM,33 µM,48 µM,1.5,69%,0.8,103,,,,,
CC(=O)N(c1ccc([Se]C2=CC(=O)c3ccccc3C2=O)cc1)C(C(=O)NC(C)(C)C)c1ccc(C)cc1 (centres undefined),34 µM,53 µM,29 µM,> 0.5,,,,Active,Active,Active,,
O=c1[nH]cc(F)c(=O)[nH]1 [FLUOROURACIL],3 µM,8 µM,4 µM,0.5,,,,,,,,
CC(C)(C)n1nnnc1C(Nc1ccc([Se][Se]c2ccc(NC(c3ccco3)c3nnnn3C(C)(C)C)cc2)cc1)c1ccco1 (centres undefined),14 µM,51 µM,11 µM,,24%,0.3,108,,,,Active,< 5
c1cc([Se][Se]c2ccc(NCc3nnnn3C3CCCCC3)cc2)ccc1NCc1nnnn1C1CCCCC1,≥ 100 µM,≥ 100 µM,68 µM,,19.4%,0.2,96,,,,Active,
O=C1O[C@H]([C@@H](O)CO)C(O)=C1O [ASCORBIC ACID],,,,,96.5%,,310,,,,,
COc1ccc(-n2nnnc2C(Nc2ccc([Se][Se]c3ccc(NC(c4nnnn4-c4ccc(OC)cc4)C(C)C)cc3)cc2)C(C)C)cc1 (centres undefined),≥ 100 µM,≥ 100 µM,≥ 100 µM,,30.5%,0.3,77,,,,,
Cc1ccc(C(Nc2ccc([Se][Se]c3ccc(NC(c4ccc(C)cc4)c4nnnn4C(C)(C)C)cc3)cc2)c2nnnn2C(C)(C)C)cc1 (centres undefined),62 µM,46 µM,41 µM,,30.4%,0.3,98,,,,,
CC1=C([Se]c2ccc(NC(c3ccco3)c3nnnn3C(C)(C)C)cc2)C(=O)c2ccccc2C1=O (centres undefined),≥ 100 µM,9 µM,5 µM,0.6,95.3%,1,138,Active,Active,Active,,
Cc1ccc(C(Nc2ccc([Se][Se]c3ccc(NC(c4ccc(C)cc4)c4nnnn4C4CCCCC4)cc3)cc2)c2nnnn2C2CCCCC2)cc1 (centres undefined),78 µM,≥ 100 µM,56 µM,,22.9%,0.3,79,,,,,
CC(C)C(Nc1ccc([Se][Se]c2ccc(NC(c3nnnn3Cc3ccccc3)C(C)C)cc2)cc1)c1nnnn1Cc1ccccc1 (centres undefined),≥ 100 µM,10 µM,≥ 100 µM,> 10,20.5%,0.2,92,Active,Active,Active,,
COc1ccc(Cn2nnnc2C(Nc2ccc([Se][Se]c3ccc(NC(c4ccc(C)cc4)c4nnnn4Cc4ccc(OC)cc4OC)cc3)cc2)c2ccc(C)cc2)c(OC)c1 (centres undefined),≥ 100 µM,≥ 100 µM,≥ 100 µM,,22.1%,0.2,130,,,,Active,< 5
CC(C)(C)n1nnnc1CNc1ccc([Se][Se]c2ccc(NCc3nnnn3C(C)(C)C)cc2)cc1,28 µM,44 µM,21 µM,,44.3%,0.5,93,,,,Active,
c1coc(C(Nc2ccc([Se][Se]c3ccc(NC(c4ccco4)c4nnnn4C4CCCCC4)cc3)cc2)c2nnnn2C2CCCCC2)c1 (centres undefined),≥ 100 µM,36 µM,83 µM,2,49.5%,0.5,222,,,,Active,< 5
CC(C)C(Nc1ccc([Se][Se]c2ccc(NC(c3nnnn3C(C)(C)C)C(C)C)cc2)cc1)c1nnnn1C(C)(C)C (centres undefined),≥ 100 µM,37 µM,≥ 100 µM,> 3,38.6%,0.4,67,,,,,
CC(C)C(Nc1ccc([Se][Se]c2ccc(NC(c3nnnn3C3CCCCC3)C(C)C)cc2)cc1)c1nnnn1C1CCCCC1 (centres undefined),52 µM,≥ 100 µM,43 µM,,22.9%,0.2,99,,,,,
COC(CC(OC)OC)Cn1nnnc1C(Nc1ccc([Se][Se]c2ccc(NC(c3nnnn3CC(CC(OC)OC)OC)C(C)C)cc2)cc1)C(C)C (centres undefined),≥ 100 µM,47 µM,≥ 100 µM,> 2,26.3%,0.3,94,,,,Active,
COc1ccc(Cn2nnnc2C(Nc2ccc([Se][Se]c3ccc(NC(c4ccco4)c4nnnn4Cc4ccc(OC)cc4OC)cc3)cc2)c2ccco2)c(OC)c1 (centres undefined),≥ 100 µM,≥ 100 µM,88 µM,,18.8%,0.2,81,,,,Active,
COc1ccc(Cn2nnnc2C(Nc2ccc([Se][Se]c3ccc(NC(c4nnnn4Cc4ccc(OC)cc4OC)C(C)C)cc3)cc2)C(C)C)c(OC)c1 (centres undefined),70 µM,2 µM,64 µM,32,31.8%,0.3,81,,,,Active,< 5

# — ChEMBL document CHEMBL3865787, “Combinatorial synthesis, in silico, molecular and biochemical studies of tetrazole-derived organic selenides with increased selectivity against hepatocellular carcinoma” (Eur J Med Chem, 2016)
